From ChEMBL document CHEMBL1145090, “In vitro analysis of stable, receptor-selective neurotensin[8-13] analogues” (J Med Chem, 2003)
pIC50: −log10 of the molar value. Numbered stars: 1 amine (or outer) side, 2 acyl side, 3 side chain; on linkers, the order of the positions; unused ones are H or OH. Square brackets hold non-standard residues; d marks the D form. Peptide text beside a SMILES is read from it. X7 = CCNC(=N)NCCC[C@H](N)C(=O)/N=C(/N)NCCC[C@H](N[*:1])C(=O)[*:2]; X9 = NC1=NCCN1CCC[C@H](N[*:1])C(=O)[*:2]; Tle = CC(C)(C)[C@H](N)C(=O)O; hLys = NCCCCC[C@H](N)C(=O)O

Legend:
[1] = molecular target: Neurotensin receptor type 1 (Homo sapiens, UniProt P30989); assay: Evaluated for binding affinity by inhibiting binding of [125I]-Tyr(3)-NT to human Neurotensin receptor 1
[2] = Plasma half life in rat serum; format: ADME, organism-based
Sortilin = molecular target: T1, Sortilin (Homo sapiens, UniProt Q99523); assay: Evaluated for binding affinity by inhibiting binding of [125I]Tyr(3)-NT to human Neurotensin receptor 3
T1 sequence (Q99523 whole entry): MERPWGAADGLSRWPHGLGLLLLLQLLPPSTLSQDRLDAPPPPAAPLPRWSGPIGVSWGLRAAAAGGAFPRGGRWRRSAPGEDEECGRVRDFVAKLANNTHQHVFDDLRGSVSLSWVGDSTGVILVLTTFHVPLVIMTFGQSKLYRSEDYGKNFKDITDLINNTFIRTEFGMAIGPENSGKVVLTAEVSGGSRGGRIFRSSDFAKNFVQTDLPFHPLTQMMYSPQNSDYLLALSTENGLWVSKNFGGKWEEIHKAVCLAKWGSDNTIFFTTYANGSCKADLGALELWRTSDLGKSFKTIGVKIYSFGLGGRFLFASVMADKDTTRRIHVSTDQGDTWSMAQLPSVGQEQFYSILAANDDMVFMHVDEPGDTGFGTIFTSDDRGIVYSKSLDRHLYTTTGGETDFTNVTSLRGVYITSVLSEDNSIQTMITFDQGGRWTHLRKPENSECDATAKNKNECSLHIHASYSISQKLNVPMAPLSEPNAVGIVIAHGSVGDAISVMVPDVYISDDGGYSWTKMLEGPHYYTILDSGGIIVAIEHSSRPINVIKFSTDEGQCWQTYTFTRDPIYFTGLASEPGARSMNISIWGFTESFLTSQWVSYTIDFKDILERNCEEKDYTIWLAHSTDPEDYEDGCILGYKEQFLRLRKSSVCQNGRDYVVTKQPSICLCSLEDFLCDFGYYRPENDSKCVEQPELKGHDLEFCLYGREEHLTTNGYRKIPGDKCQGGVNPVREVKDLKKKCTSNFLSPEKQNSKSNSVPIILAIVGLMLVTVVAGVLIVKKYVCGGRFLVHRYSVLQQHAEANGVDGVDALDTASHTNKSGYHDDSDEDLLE
Summary of the method: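 Whole cells (2 × 10^5) transiently expressing human NTR-3, ~60 h post-transfection. Equilibrated 10 min in Earle's Tris-HEPES pH 7.5 with 0.1% glucose and 0.1% BSA, then incubated 30 min at 37 °C with 0.4 nM 125I-Tyr(3)-NT, 0.8 mM 1,10-phenanthroline and increasing peptide. Washed, lysed in 0.1 N NaOH, gamma-counted. Nonspecific binding with 1 µM NT. IC50 taken.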

[3] = molecular target: Neurotensin receptor type 2 (Homo sapiens, UniProt O95665); assay: Evaluated for binding affinity by inhibiting binding of [125I]Tyr(3)-NT to human Neurotensin receptor 2
Chain of Neurotensin receptor type 2 (O95665 whole entry): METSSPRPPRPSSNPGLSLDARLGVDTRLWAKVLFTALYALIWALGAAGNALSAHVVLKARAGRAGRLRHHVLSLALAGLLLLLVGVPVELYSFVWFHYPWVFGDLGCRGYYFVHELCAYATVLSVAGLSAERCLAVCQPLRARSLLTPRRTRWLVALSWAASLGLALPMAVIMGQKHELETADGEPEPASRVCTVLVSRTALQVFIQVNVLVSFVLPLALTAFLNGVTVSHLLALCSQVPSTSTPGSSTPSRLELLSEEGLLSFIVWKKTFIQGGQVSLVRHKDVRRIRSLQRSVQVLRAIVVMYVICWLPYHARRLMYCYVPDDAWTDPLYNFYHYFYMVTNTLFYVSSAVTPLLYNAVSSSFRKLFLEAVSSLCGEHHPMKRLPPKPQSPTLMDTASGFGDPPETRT

Chain of Neurotensin receptor type 1 (P30989 whole entry): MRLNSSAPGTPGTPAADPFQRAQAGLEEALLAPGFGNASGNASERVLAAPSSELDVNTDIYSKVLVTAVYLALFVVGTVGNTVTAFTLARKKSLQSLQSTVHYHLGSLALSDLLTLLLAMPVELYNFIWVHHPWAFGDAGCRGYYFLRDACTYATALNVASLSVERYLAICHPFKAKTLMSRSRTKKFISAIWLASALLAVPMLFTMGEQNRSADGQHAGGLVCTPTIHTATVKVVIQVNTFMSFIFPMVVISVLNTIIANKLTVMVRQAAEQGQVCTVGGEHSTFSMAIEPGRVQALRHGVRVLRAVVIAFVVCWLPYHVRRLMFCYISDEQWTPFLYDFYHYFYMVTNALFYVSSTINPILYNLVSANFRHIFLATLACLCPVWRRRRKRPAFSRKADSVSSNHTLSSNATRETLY

| Compound | pIC50 [1] | half-life [2] [h] | pIC50 (Sortilin) | pIC50 [3] |
| --- | --- | --- | --- | --- |
| CC[C@H](C)[C@H](NC(=O)[C@H](Cc1ccc(O)cc1)NC(=O)[C@@H]1CCCN1C(=O)[C@@H](N)CCC/N=C(/N)NC(=O)[C@@H](N)CCCN=C(N)N)C(=O)N[C@@H](CC(C)C)C(=O)O | 9.40 | 2.9 | 5.76 | 9.05 |
| CC[C@H](C)[C@H](NC(=O)[C@H](Cc1ccc(O)cc1)NC(=O)[C@@H]1CCCN1C(=O)[C@@H](N)CCC/N=C(/N)NC(=O)[C@@H](N)CCCCN(C)C)C(=O)N[C@@H](CC(C)C)C(=O)O | 9.40 | 2.12 | 5.79 | 8.55 |
| CCNC(=N)NCCC[C@H](N)C(=O)N[C@@H](CCCNC(=N)N)C(=O)N1CCC[C@H]1C(=O)N[C@@H](Cc1ccc(O)cc1)C(=O)N[C@H](C(=O)N[C@@H](CC(C)C)C(=O)O)[C@@H](C)CC |  | 0.525 |  |  |
| CC[C@H](C)[C@H](NC(=O)[C@H](Cc1ccc(O)cc1)NC(=O)[C@@H]1CCCN1C(=O)[C@H](CCCNC(=N)N)NC(=O)[C@@H](N)CCCNC(=N)N)C(=O)N[C@@H](CC(C)C)C(=O)O |  | 0.0983 |  |  |
| CC[C@H](C)[C@H](NC(=O)[C@H](Cc1ccc(O)cc1)NC(=O)[C@@H]1CCCN1C(=O)[C@H](CCCNC(=N)N)NC(=O)[C@@H](N)CCCN=C(N)NC)C(=O)N[C@@H](CC(C)C)C(=O)O |  | 0.237 |  |  |
| CC(C)C[C@H](NC(=O)[C@@H](NC(=O)[C@H](Cc1c[nH]c2ccccc12)NC(=O)[C@@H]1CCCN1C(=O)[C@@H](N)CCCN=C(N)NC(=O)[C@@H](N)CCCCCN)C(C)(C)C)C(=O)O (H-R(hLys)PW[Tle]L-OH) | 6.88 | > 24 | 4.27 | 6.30 |
| CC(C)C[C@H](NC(=O)[C@@H](NC(=O)[C@H](Cc1ccc(O)cc1)NC(=O)[C@@H]1CCCN1C(=O)[C@@H](N)CCCN=C(N)NC(=O)[C@@H](N)CCCCCN)C(C)(C)C)C(=O)O (H-R(hLys)PY[Tle]L-OH) |  |  | 5.40 | 7.95 |
| CC[C@H](C)[C@H](NC(=O)[C@H](Cc1ccc(O)cc1)NC(=O)[C@@H]1CCCN1C(=O)[C@H](CCCNC(=N)N)NC(=O)[C@@H](N)CCCN1CCN=C1N)C(=O)N[C@@H](CC(C)C)C(=O)O (H-[X9]RPYIL-OH) |  | 0.275 |  |  |
| CC(C)C[C@H](NC(=O)[C@@H](NC(=O)[C@H](Cc1ccc(O)cc1)NC(=O)[C@@H]1CCCN1C(=O)[C@H](CCCNC(=N)N)NC(=O)[C@@H](N)CCCCCN)C(C)(C)C)C(=O)O (H-[hLys]RPY[Tle]L-OH) | 8.24 | > 24 |  |  |

Now from value to compound:

| pIC50 [1] | half-life [2] [h] | pIC50 (Sortilin) | pIC50 [3] | Compound |
| --- | --- | --- | --- | --- |
| 9.29 | 1.72 | 6.26 | 8.51 | CC[C@H](C)[C@H](NC(=O)[C@H](Cc1ccc(O)cc1)NC(=O)[C@@H]1CCCN1C(=O)[C@@H](N)CCCNC(=N)NC(=O)[C@@H](N)CCCCC[N+](C)(C)C)C(=O)N[C@@H](CC(C)C)C(=O)O |
|  |  | 6.19 | 8.46 | CC[C@H](C)[C@H](NC(=O)[C@H](Cc1ccc(O)cc1)NC(=O)[C@@H]1CCCN1C(=O)[C@@H](N)CCCN=C(N)NC(=O)[C@@H](N)CCCNC)C(=O)N[C@@H](CC(C)C)C(=O)O |
|  |  | 6.32 | 8.29 | CC[C@H](C)[C@H](NC(=O)[C@H](Cc1ccc(O)cc1)NC(=O)[C@@H]1CCCN1C(=O)[C@@H](N)CCC/N=C(/N)NC(=O)[C@@H](N)CCCN(C)C)C(=O)N[C@@H](CC(C)C)C(=O)O |
| 9.28 | 3.52 | 6.40 | 8.16 | CC[C@H](C)[C@H](NC(=O)[C@H](Cc1ccc(O)cc1)NC(=O)[C@@H]1CCCN1C(=O)[C@@H](N)CCC/N=C(/N)NC(=O)[C@@H](N)CCCCCNC)C(=O)N[C@@H](CC(C)C)C(=O)O |
| 9.55 | 2.1 | 6.15 | 8.46 | CC[C@H](C)[C@H](NC(=O)[C@H](Cc1ccc(O)cc1)NC(=O)[C@@H]1CCCN1C(=O)[C@@H](N)CCC/N=C(/N)NC(=O)[C@@H](N)CCCCCN(C)C)C(=O)N[C@@H](CC(C)C)C(=O)O |
| 9.47 | 2.13 | 5.94 | 8.74 | CC[C@H](C)[C@H](NC(=O)[C@H](Cc1ccc(O)cc1)NC(=O)[C@@H]1CCCN1C(=O)[C@@H](N)CCC/N=C(/N)NC(=O)[C@@H](N)CCCCNC)C(=O)N[C@@H](CC(C)C)C(=O)O |
| 9.42 | 2.55 | 5.92 | 9.15 | CC[C@H](C)[C@H](NC(=O)[C@H](Cc1ccc(O)cc1)NC(=O)[C@@H]1CCCN1C(=O)[C@@H](N)CCC/N=C(/N)NC(=O)[C@@H](N)CCCCCN)C(=O)N[C@@H](CC(C)C)C(=O)O |
|  |  | 6.23 | 9.64 | CC[C@H](C)[C@H](NC(=O)[C@H](Cc1ccc(O)cc1)NC(=O)[C@@H]1CCCN1C(=O)[C@@H](N)CCC/N=C(/N)NC(=O)[C@@H](N)CCCN1CCN=C1N)C(=O)N[C@@H](CC(C)C)C(=O)O |
| 9.23 | 2.23 | 5.85 | 8.52 | CC[C@H](C)[C@H](NC(=O)[C@H](Cc1ccc(O)cc1)NC(=O)[C@@H]1CCCN1C(=O)[C@@H](N)CCCN=C(N)NC(=O)[C@@H](N)CCCN)C(=O)N[C@@H](CC(C)C)C(=O)O |
| 9.52 | 2.27 | 6.29 | 8.68 | CC[C@H](C)[C@H](NC(=O)[C@H](Cc1ccc(O)cc1)NC(=O)[C@@H]1CCCN1C(=O)[C@@H](N)CCCN=C(N)NC(=O)[C@@H](N)CCCCN)C(=O)N[C@@H](CC(C)C)C(=O)O |
|  |  | 6.14 | 9.17 | CC[C@H](C)[C@H](NC(=O)[C@H](Cc1ccc(O)cc1)NC(=O)[C@@H]1CCCN1C(=O)[C@@H](N)CCCN=C(N)NC(=O)[C@@H](N)CCCN=C(N)NC)C(=O)N[C@@H](CC(C)C)C(=O)O |
|  |  | 6.32 | 9.52 | CCNC(=N)NCCC[C@H](N)C(=O)/N=C(/N)NCCC[C@H](N)C(=O)N1CCC[C@H]1C(=O)N[C@@H](Cc1ccc(O)cc1)C(=O)N[C@H](C(=O)N[C@@H](CC(C)C)C(=O)O)[C@@H](C)CC (H-[X7]PYIL-OH) |
